In ChEMBL document CHEMBL3351523 (Bioorg Med Chem, 2014):

Legend:
[1] = Cytotoxicity against mock-infected human MT4 cells after 96 hrs by MTT assay; assay type: cell-based
How it was run: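 Exponentially growing MT-4 cells were seeded at 1 × 10^5 cells/mL in RPMI-1640 with 10% FBS and held at 37 °C, 5% CO2 with serial compound dilutions. Viability was read by MTT after 96 h. CC50 from linear regression against untreated controls.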

[2] = tested on: Human immunodeficiency virus 1; experiment: Antiviral activity against HIV1 infected in human MT4 cells assessed as inhibition of virus-induced cytopathogenicity after 4 days by MTT assay; assay type: functional, organism-based; conditions: Human immunodeficiency virus 1, MT4, 96 h
How it was run: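 MT-4 cells (1 × 10^4/well in RPMI) were infected acutely with HIV-1 IIIB, 100 CCID50 (m.o.i. 0.01), with serial dilutions from 100 µM, 1:5. After 4 days at 37 °C, protection from virus-induced cytopathogenicity was read by MTT. EC50 came from linear regression against untreated controls.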

[3] = Cytotoxicity against mock-infected MDBK cells after 48 to 96 hrs by MTT assay; assay type: cell-based, Bos taurus; conditions: cattle
How it was run: (§1)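 Mock-infected MDBK (6 × 10^5 cells/mL; MEM-E, 10% horse serum, 1 mM pyruvate) or BHK (1 × 10^6 cells/mL; MEM-E, 10% FBS) cells were incubated at 37 °C, 5% CO2 with serial dilutions from 100 µM, 1:5. Viability by MTT after 48–96 h. CC50 from linear regression against untreated controls.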

[4] = tested on: Bovine viral diarrhea virus 1; experiment: Antiviral activity against Bovine viral diarrhea virus infected in MDBK cells assessed as inhibition of virus-induced cytopathogenicity after 3 to 4 days by MTT assay; assay type: functional, organism-based; conditions: Bovine viral diarrhea virus isolates and strains
[5] = Cytotoxicity against mock-infected BHK21 cells after 48 to 96 hrs by MTT assay; assay type: functional; conditions: Mesocricetus auratus, BHK-21; how it was run: as §1
[6] = tested on: Yellow fever virus; experiment: Antiviral activity against Yellow fever virus infected in BHK21 cells assessed as inhibition of virus-induced cytopathogenicity after 3 to 4 days by MTT assay; assay type: functional, organism-based; conditions: BHK-21
[7] = tested on: Reovirus sp.; experiment: Antiviral activity against Reovirus type-1 infected in BHK21 cells assessed as inhibition of virus-induced cytopathogenicity after 3 to 4 days by MTT assay; assay type: functional, organism-based; conditions: BHK-21
[8] = Cytotoxicity against mock-infected african green monkey Vero 76 cells after 48 to 96 hrs by MTT assay; assay type: cell-based; conditions: chlorocebus sabaeus, mock-infected Vero 76 cells
[9] = tested on: Poliovirus 1; experiment: Antiviral activity against Poliovirus type 1 Sabin strain infected in african green monkey Vero 76 cells assessed as reduction in plaque number after 2 days by plaque reduction assay; assay type: functional, organism-based; conditions: Enterovirus C, 48 h
[10] = tested on: Vesicular stomatitis virus; experiment: Antiviral activity against Vesicular stomatitis virus infected in african green monkey Vero 76 cells assessed as reduction in plaque number after 2 days by plaque reduction assay; assay type: functional, organism-based; conditions: 48 h
[11] = tested on: Human alphaherpesvirus 1; experiment: Antiviral activity against HSV1 infected in african green monkey Vero 76 cells assessed as reduction in plaque number after 3 days by plaque reduction assay; assay type: functional, organism-based; conditions: Human alphaherpesvirus 1, Vero, 72 h
[12] = tested on: Coxsackievirus B5; experiment: Antiviral activity against Coxsackievirus B5 infected in african green monkey Vero 76 cells assessed as reduction in plaque number after 3 days by plaque reduction assay; assay type: functional, organism-based; conditions: Enterovirus B, 72 h
[13] = tested on: Respiratory syncytial virus; experiment: Antiviral activity against Respiratory syncytial virus infected in african green monkey Vero 76 cells assessed as reduction in plaque number after 5 days by plaque reduction assay; assay type: functional, organism-based; conditions: human respiratory syncytial virus, 120 h
[14] = tested on: Vaccinia virus; experiment: Antiviral activity against Vaccinia Virus infected in african green monkey Vero 76 cells assessed as reduction in plaque number after 3 days by plaque reduction assay; assay type: functional, organism-based; conditions: Orthopoxvirus vaccinia, 72 h

| SMILES | CC50 at 96 h [1] | EC50 [2] | CC50 [3] | EC50 [4] | CC50 [5] | EC50 [6] | EC50 [7] | CC50 [8] | EC50 [9] | EC50 [10] | EC50 [11] | EC50 [12] | EC50 [13] | EC50 [14] |
| --- | --- | --- | --- | --- | --- | --- | --- | --- | --- | --- | --- | --- | --- | --- |
| CC1(c2nc3cc(Cl)c(Cl)cc3[nH]2)CCC(CO)C(C)(C)O1 (configuration not stated) | 33 µM | > 100 µM | > 100 µM | 46 µM | > 100 µM | > 100 µM | > 100 µM | > 100 µM | 12 µM | > 100 µM | 60 µM |  |  |  |
| CCOCc1nc2ccccc2[nH]1 | > 100 µM | > 100 µM | > 100 µM | > 100 µM | > 100 µM | > 100 µM | > 100 µM | > 100 µM | > 100 µM | > 100 µM | > 100 µM | > 100 µM | > 100 µM | > 100 µM |
| CCCCn1c(-c2ccc(OC)cc2)nc2cc(C(F)(F)F)ccc21 | > 100 µM | > 100 µM | 22 µM | > 100 µM | 35 µM | > 100 µM | > 100 µM | 80 µM | 25 µM | > 100 µM | > 100 µM | > 100 µM | > 100 µM | > 100 µM |
| CC1(c2nc3ccccc3[nH]2)CCC(C#N)C(C)(C)O1 (configuration not stated) | > 100 µM | > 100 µM | > 100 µM | > 100 µM | > 100 µM | > 100 µM | > 100 µM | > 100 µM | > 100 µM | > 100 µM | > 100 µM |  |  |  |
| Clc1ccc2[nH]c(C[C@@H]3CCCN4CCCC[C@H]34)nc2c1 | 53 µM | > 100 µM | 77 µM | 17 µM | 52 µM | > 100 µM | > 100 µM | > 100 µM | > 100 µM | > 100 µM | > 100 µM | > 100 µM | > 100 µM | > 100 µM |
| CC(CC(=O)O)n1c(Cc2ccc(Cl)cc2)nc2ccccc21 (configuration not stated) | > 100 µM | > 100 µM | > 100 µM | > 100 µM | > 100 µM | > 100 µM | > 100 µM | > 100 µM | > 100 µM | > 100 µM | > 100 µM | > 100 µM | > 100 µM | > 100 µM |
| FC(F)(F)c1ccc2c(c1)nc(CC1=CCCC1)n2C[C@@H]1CCCN2CCCC[C@H]12 | 5 µM | > 100 µM | 50 µM | > 100 µM | 30 µM | > 100 µM | > 100 µM | > 100 µM | > 100 µM | > 100 µM | 30 µM | > 100 µM | > 100 µM | > 100 µM |
| c1ccc2c(c1)ncn2C1CCCCO1 (configuration not stated) | > 100 µM | > 100 µM | > 100 µM | > 100 µM | > 100 µM | > 100 µM |  |  |  |  |  |  |  |  |
| c1ccc2[nH]c(C[C@H]3CCCN4CCCC[C@H]34)nc2c1 | > 100 µM | > 100 µM | > 100 µM | > 100 µM | > 100 µM | > 100 µM | > 100 µM | > 100 µM | > 100 µM | > 100 µM | > 100 µM | > 100 µM | > 100 µM | > 100 µM |
| CC(=O)Nc1ccc(Cc2nc3cc(Cl)c(Cl)cc3[nH]2)cc1 | > 100 µM | > 100 µM | > 100 µM | > 100 µM | > 100 µM | > 100 µM | > 100 µM | > 100 µM | > 100 µM | > 100 µM | > 100 µM | > 100 µM | > 100 µM | > 100 µM |
| Nc1nc2c(ncn2COCCO)c(=O)[nH]1 [ACYCLOVIR] | > 100 µM |  | > 100 µM | > 100 µM | > 100 µM | > 100 µM | > 100 µM | > 100 µM | > 100 µM | > 100 µM | 1.2 µM | > 100 µM | > 100 µM | > 100 µM |
| O=C1c2ccccc2-n2c(nc3cccnc32)CN1C[C@@H]1CCCN2CCCC[C@H]12 | 31 µM | > 100 µM | 91 µM | 17 µM | 37 µM | > 100 µM |  | > 90 µM | > 100 µM | > 100 µM |  | > 100 µM | > 100 µM | > 100 µM |
| COc1ccc(-c2nc3cc(Cl)ccc3n2[C@H]2CCCN3CCCC[C@H]23)cc1 | > 100 µM | > 100 µM | > 100 µM | 36 µM | > 100 µM | > 100 µM | > 100 µM | > 100 µM | > 100 µM | > 100 µM | > 100 µM | > 100 µM | > 100 µM | > 100 µM |
| c1ccc2[nH]c(CCCC3NCC4CNCC3C4)nc2c1 (configuration not stated) | > 100 µM | > 100 µM | > 100 µM | > 100 µM | > 100 µM | > 100 µM | > 100 µM | > 100 µM | > 100 µM | > 100 µM | > 100 µM | > 100 µM | > 100 µM | > 100 µM |
| c1ccc2[nH]c(CCCC3NCC4CC3CN3CCCCC43)nc2c1 (configuration not stated) | > 100 µM | > 100 µM | > 100 µM | 94 µM | > 100 µM | 87 µM | > 100 µM | > 100 µM | > 100 µM | > 100 µM | > 100 µM | > 100 µM | > 100 µM | > 100 µM |
| ClC1(Cl)C2CCOC21n1cnc2ccccc21 (configuration not stated) | 33 µM | > 100 µM |  |  |  |  |  |  |  |  |  |  |  |  |
| Clc1cc2ncn(C3CCCO3)c2cc1Cl (configuration not stated) | > 100 µM | > 100 µM | > 100 µM | > 100 µM | > 100 µM | > 100 µM | > 100 µM |  |  |  |  |  |  |  |
| O=C1Nc2ccc(Cl)cc2[C@@](C#CC2CC2)(C(F)(F)F)O1 [EFAVIRENZ] | 38 µM |  |  |  |  |  |  |  |  |  |  |  |  |  |
| Clc1cc2nc(C3CCCO3)[nH]c2cc1Cl (configuration not stated) |  |  | > 100 µM | > 100 µM | > 100 µM | > 100 µM |  |  |  |  |  |  |  |  |
| Clc1ccc2[nH]c(C3CCCCO3)nc2c1 (configuration not stated) | > 100 µM | > 100 µM | > 100 µM | > 100 µM | > 100 µM | > 100 µM | > 100 µM | > 100 µM | 20 µM | > 100 µM | > 100 µM |  |  |  |
| c1ccc2[nH]c(C3CCCCO3)nc2c1 (configuration not stated) | > 100 µM | > 100 µM | > 100 µM | > 100 µM | > 100 µM | > 100 µM | > 100 µM | > 100 µM | > 100 µM | > 100 µM | > 100 µM |  |  |  |
| CC1(c2nc3ccccc3[nH]2)CCC(C(N)=O)C(C)(C)O1 (configuration not stated) | > 100 µM | > 100 µM | > 100 µM | > 100 µM | > 100 µM | > 100 µM | > 100 µM | > 100 µM | > 100 µM | > 100 µM | > 100 µM |  |  |  |
| Clc1cc2nc(C3CCCCO3)[nH]c2cc1Cl (configuration not stated) | 6 µM | > 100 µM | > 100 µM | > 100 µM | > 100 µM | > 100 µM | > 100 µM | > 100 µM | 60 µM | > 100 µM | > 100 µM |  |  |  |
| FC(F)(F)c1ccc2[nH]c(C3CCCCO3)nc2c1 (configuration not stated) | 97 µM | > 100 µM | > 100 µM | > 100 µM | > 100 µM | > 100 µM | > 100 µM | > 100 µM | > 100 µM | > 100 µM | > 100 µM |  |  |  |
